Experiments:
Assay type in all cases: functional
[1] = test system: Staphylococcus aureus; experiment: Antibacterial activity against tetracycline/methicillin-resistant Staphylococcus aureus XU212 after 16 hrs by microdilution method; conditions: XU212, 16 h
Summary of the method: (§1)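 Broth microdilution in cation-adjusted Mueller-Hinton broth (20 mg/l Ca2+, 10 mg/L Mg2+), inoculum 5×10^5 CFU/mL. Compounds in DMSO, solvent under 1% in well, tested over 0.12-128 µg/ml. […] Each determined at least twice; values converted to µmol/L.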

[2] = test system: Staphylococcus aureus; experiment: Antibacterial activity against erythromycin-resistant Staphylococcus aureus RN4220 after 16 hrs by microdilution method; conditions: RN4220, 16 h; summary of the method: as §1
[3] = test system: Staphylococcus aureus; experiment: Antibacterial activity against Norfloxacin-resistant Staphylococcus aureus 1199B over-expressing NorA after 16 hrs by microdilution method; summary of the method: as §1
[4] = test system: Staphylococcus aureus; experiment: Antibacterial activity against methicillin-sensitive Staphylococcus aureus NCTC 12981 after 16 hrs by microdilution method; conditions: NCTC 12981, 16 h
Summary of the method: (§2)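 Broth microdilution in cation-adjusted Mueller-Hinton broth (20 mg/l Ca2+, 10 mg/L Mg2+), inoculum 5×10^5 CFU/mL. Compounds from DMSO stocks, final DMSO <1%, tested over 0.12–128 µg/ml. Incubated 37 °C and read visually after 16 h. MIC is the lowest concentration with no visible growth, determined at least twice and converted to µmol/L.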

[5] = test system: Enterococcus faecalis; experiment: Antibacterial activity against Enterococcus faecalis NCTC 12697 after 16 hrs by microdilution method; conditions: NCTC 12697, 16 h; summary of the method: as §2
[6] = test system: Bacillus subtilis; experiment: Antibacterial activity against Bacillus subtilis NCTC 10400 after 16 hrs by microdilution method; conditions: NCTC 10400, 16 h; summary of the method: as §2
[7] = test system: Staphylococcus aureus; experiment: Antibacterial activity against methicillin-resistant Staphylococcus aureus NCTC 13373 after 16 hrs by microdilution method; conditions: NCTC 13373, 16 h; summary of the method: as §1
[8] = test system: Staphylococcus aureus; experiment: Antibacterial activity against Staphylococcus aureus EMRSA-15 after 16 hrs by microdilution method; conditions: EMRSA-15, 16 h; summary of the method: as §2
[9] = test system: Escherichia coli; experiment: Antibacterial activity against Escherichia coli NCTC 12241 after 16 hrs by microdilution method; conditions: NCTC 12241, 16 h; summary of the method: as §2

| Structure (SMILES) | MIC [1] | MIC [2] | MIC [3] | MIC [4] | MIC [5] | MIC [6] | MIC [7] | MIC [8] | MIC [9] [µg/mL] |
| --- | --- | --- | --- | --- | --- | --- | --- | --- | --- |
| Cc1cc(C(=O)/C=C(\O)C(=O)O)cc(C)c1O | > 128 µg/mL | > 128 µg/mL | > 128 µg/mL | > 128 µg/mL | > 128 µg/mL | > 128 µg/mL | > 128 µg/mL | > 128 µg/mL | > 128 |
| COc1cccc(C(=O)/C=C(\O)C(=O)O)c1 | > 128 µg/mL | > 128 µg/mL | > 128 µg/mL | > 128 µg/mL | > 128 µg/mL | > 128 µg/mL | > 128 µg/mL | > 128 µg/mL | > 128 |
| CN(C)c1ccc(C(=O)/C=C(\O)C(=O)O)cc1 | > 128 µg/mL | > 128 µg/mL | > 128 µg/mL | > 128 µg/mL | > 128 µg/mL | > 128 µg/mL | > 128 µg/mL | > 128 µg/mL | > 128 |
| Cc1cccc(C(=O)/C=C(\O)C(=O)O)c1 | > 128 µg/mL | > 128 µg/mL | > 128 µg/mL | > 128 µg/mL | > 128 µg/mL | > 128 µg/mL | > 128 µg/mL | > 128 µg/mL | > 128 |
| Cc1ccccc1C(=O)/C=C(\O)C(=O)O | > 128 µg/mL | > 128 µg/mL | > 128 µg/mL | > 128 µg/mL | > 128 µg/mL | > 128 µg/mL | > 128 µg/mL | > 128 µg/mL | > 128 |
| Cc1cc(C)c(C)c(C(=O)/C=C(\O)C(=O)O)c1C | > 128 µg/mL | > 128 µg/mL | > 128 µg/mL | > 128 µg/mL | 516 µM | > 128 µg/mL | > 128 µg/mL | > 128 µg/mL | > 128 |
| O=C(O)/C(O)=C/C(=O)c1ccc(N2CCCC2)cc1 | > 128 µg/mL | > 128 µg/mL | > 128 µg/mL | > 128 µg/mL | > 128 µg/mL | > 128 µg/mL | > 128 µg/mL | > 128 µg/mL | > 128 |
| CC(C)c1cc(C(C)C)c(C(=O)CCC(=O)O)c(C(C)C)c1 | > 128 µg/mL | > 128 µg/mL | > 128 µg/mL | > 128 µg/mL | – | – | > 128 µg/mL | > 128 µg/mL | > 128 |
| CN1CCN(c2ccc(C(=O)/C=C(\O)C(=O)O)cc2)CC1 | > 128 µg/mL | > 128 µg/mL | > 128 µg/mL | > 128 µg/mL | > 128 µg/mL | > 128 µg/mL | > 128 µg/mL | > 128 µg/mL | > 128 |
| C[C@H]1COc2c(N3CCN(C)CC3)c(F)cc3c(=O)c(C(=O)O)cn1c23 [LEVOFLOXACIN] | – | 0.69 µM | 5.53 µM | – | 1.4 µM | – | – | – | – |
| O=C(O)CCC(=O)c1cc(C2CCCCC2)ccc1C1CCCCC1 | 47 µM | 47 µM | 47 µM | 94 µM | – | – | 94 µM | 94 µM | > 128 |
| CC(C)c1ccc(C(=O)/C=C(\O)C(=O)O)c(C(C)C)c1 | 464 µM | 232 µM | 232 µM | – | – | – | – | 232 µM | > 128 |
| O=C(O)/C(O)=C/C(=O)c1ccc(-c2ccccc2)cc1 | > 128 µg/mL | > 128 µg/mL | 477 µM | – | – | – | – | > 128 µg/mL | > 128 |
| O=C(O)/C(O)=C/C(=O)c1ccc(-n2ccnc2)cc1 | 496 µM | > 128 µg/mL | 124 µM | > 128 µg/mL | 496 µM | 496 µM | 248 µM | > 128 µg/mL | > 128 |
| COc1ccccc1C(=O)/C=C(\O)C(=O)O | > 128 µg/mL | > 128 µg/mL | > 128 µg/mL | > 128 µg/mL | > 128 µg/mL | > 128 µg/mL | > 128 µg/mL | > 128 µg/mL | > 128 |
| CCCCc1ccc(C(=O)/C=C(\O)C(=O)O)cc1 | 258 µM | 258 µM | 258 µM | 258 µM | 129 µM | > 128 µg/mL | 258 µM | 258 µM | > 128 |

| Structure (SMILES) | MIC [1] | MIC [2] | MIC [3] | MIC [4] | MIC [5] | MIC [6] | MIC [7] | MIC [8] | MIC [9] [µg/mL] |
| --- | --- | --- | --- | --- | --- | --- | --- | --- | --- |
| CC(C)(C)c1ccc(C(=O)/C=C(\O)C(=O)O)cc1 | > 128 µg/mL | > 128 µg/mL | 1030 µM | – | – | – | – | > 128 µg/mL | > 128 |
| O=C(O)/C(O)=C/C(=O)c1ccccc1 | – | – | > 2660 µM | – | – | – | – | – | > 128 |
| CCn1cc(C(=O)O)c(=O)c2cc(F)c(N3CCNCC3)cc21 [NORFLOXACIN] | > 128 µg/mL | > 128 µg/mL | 106 µM | – | 6.3 µM | – | – | 3.3 µM | – |
| Cc1ccc(C(=O)/C=C(\O)C(=O)O)c(C)c1 | > 128 µg/mL | > 128 µg/mL | > 128 µg/mL | > 128 µg/mL | > 128 µg/mL | > 128 µg/mL | > 128 µg/mL | > 128 µg/mL | > 128 |
| O=C(O)c1cn(C2CC2)c2cc(N3CCNCC3)c(F)cc2c1=O [CIPROFLOXACIN] | – | 0.76 µM | – | – | 1.5 µM | – | – | – | – |
| CC(=O)c1cc(C2CCCCC2)ccc1C1CCCCC1 | 225 µM | 225 µM | 450 µM | 450 µM | – | – | 450 µM | 225 µM | > 128 |
| O=C(O)/C(O)=C/C(=O)c1cccc(C(F)(F)F)c1 | > 128 µg/mL | > 128 µg/mL | > 128 µg/mL | > 128 µg/mL | > 128 µg/mL | > 128 µg/mL | > 128 µg/mL | > 128 µg/mL | > 128 |
| O=C(O)/C(O)=C/C(=O)c1cccc(Br)c1 | > 128 µg/mL | > 128 µg/mL | > 128 µg/mL | > 128 µg/mL | > 128 µg/mL | > 128 µg/mL | > 128 µg/mL | > 128 µg/mL | > 128 |
| O=C(O)CCC(=O)c1ccc(-c2ccccc2)cc1 [FENBUFEN] | > 128 µg/mL | > 128 µg/mL | > 128 µg/mL | > 128 µg/mL | – | – | > 128 µg/mL | > 128 µg/mL | > 128 |
| COc1cc(C)c(C(=O)/C=C(\O)C(=O)O)cc1C | > 128 µg/mL | > 128 µg/mL | > 128 µg/mL | > 128 µg/mL | > 128 µg/mL | > 128 µg/mL | > 128 µg/mL | > 128 µg/mL | > 128 |
| O=C(O)/C(O)=C/C(=O)c1ccc2c(c1)CCCC2 | > 128 µg/mL | > 128 µg/mL | 520 µM | > 128 µg/mL | 260 µM | > 128 µg/mL | > 128 µg/mL | 520 µM | > 128 |
| Cc1cc(C)c(C(=O)/C=C(\O)C(=O)O)cc1C | > 128 µg/mL | > 128 µg/mL | > 128 µg/mL | > 128 µg/mL | > 128 µg/mL | > 128 µg/mL | > 128 µg/mL | > 128 µg/mL | > 128 |
| CC(C)c1ccc(C(C)C)c(C(=O)/C=C(\O)C(=O)O)c1 | 464 µM | 464 µM | 232 µM | – | – | – | – | 232 µM | > 128 |
| COc1c(N2C[C@@H]3CCCN[C@@H]3C2)c(F)cc2c(=O)c(C(=O)O)cn(C3CC3)c12 [MOXIFLOXACIN] | – | 0.31 µM | 0.62 µM | – | – | – | – | – | – |
| O=C(O)/C(O)=C/C(=O)c1ccc(N2CCOCC2)cc1 | > 128 µg/mL | > 128 µg/mL | > 128 µg/mL | > 128 µg/mL | > 128 µg/mL | > 128 µg/mL | > 128 µg/mL | > 128 µg/mL | > 128 |
